Tests used:
recombinant rat HSL [1] = target: T1, recombinant rat HSL (Rattus norvegicus, UniProt P15304); test: Determination of rate constants for binding and inactivation of HSL; type: biochemical; conditions: fit to Eqn 2; no preincubation, 37 °C
T1 sequence (P15304 1-768 isoform P15304-2): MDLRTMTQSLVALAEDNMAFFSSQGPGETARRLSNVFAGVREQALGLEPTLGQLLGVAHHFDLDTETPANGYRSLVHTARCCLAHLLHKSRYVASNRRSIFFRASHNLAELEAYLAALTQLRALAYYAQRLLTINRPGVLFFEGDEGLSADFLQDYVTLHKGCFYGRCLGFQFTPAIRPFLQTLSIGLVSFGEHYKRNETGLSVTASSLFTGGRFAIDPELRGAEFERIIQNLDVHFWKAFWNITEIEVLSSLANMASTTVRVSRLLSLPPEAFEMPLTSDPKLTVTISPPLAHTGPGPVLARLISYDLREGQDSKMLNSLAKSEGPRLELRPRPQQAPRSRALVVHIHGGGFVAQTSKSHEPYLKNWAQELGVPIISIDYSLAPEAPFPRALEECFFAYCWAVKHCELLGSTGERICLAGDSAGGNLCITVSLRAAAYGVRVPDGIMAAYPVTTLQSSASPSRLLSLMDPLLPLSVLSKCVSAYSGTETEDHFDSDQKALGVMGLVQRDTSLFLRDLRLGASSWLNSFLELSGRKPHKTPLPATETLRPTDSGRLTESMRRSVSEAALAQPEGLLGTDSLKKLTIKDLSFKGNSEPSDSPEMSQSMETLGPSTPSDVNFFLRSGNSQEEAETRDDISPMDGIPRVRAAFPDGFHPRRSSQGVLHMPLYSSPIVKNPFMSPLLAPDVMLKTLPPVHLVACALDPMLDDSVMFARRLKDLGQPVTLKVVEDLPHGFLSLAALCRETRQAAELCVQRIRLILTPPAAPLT
Summary of the method: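 Baculovirus/Sf9-expressed rat HSL, Ni-NTA purified. Inhibitor in PC/PI (3:1) liposomes with 500 μM triolein plus 3H-triolein; pH 7.4 buffer, 0.2% BSA. Enzyme added directly at 37 °C; samples every 3–5 min for 30 min, 3H-oleate extracted, scintillation counted. Activity–time data at several inhibitor concentrations fit to Eqn 1 (kobs, k−2); normalized activity fit to Eqn 2 (KI, k2).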

recombinant rat HSL [2] = target: T1, recombinant rat HSL; test: HSL lipase assay; type: biochemical; conditions: for times more potent than the corresponding cis isomer: chain lengths of 12–18 carbon atoms

`CCCCCCCCCCCCCCCCO[P@]1(=O)OC[C@@H]2COC(=O)C2=C(C)O1` [Cyclipostin P 4a] was tested, and the “k2 (forward rate constant for inactivation)” value (recombinant rat HSL [1]) was 0.2 min⁻¹.
In the case of `CCCCCCCCCCCCCCCCCC[C@H]1CC[P@@](=O)(OC)OC(C)=C1C(=O)OC` [12b], the “times more potent than the corresponding cis isomer” value (recombinant rat HSL [2]) is reported as 2–6 times.
`CCCCCCCCCCCCCCCC[C@H]1CC[P@@](=O)(OC)OC(C)=C1C(=O)OC` [11b] was tested, and the “times more potent than the corresponding cis isomer” value (recombinant rat HSL [2]) was 2–6 times.
With `CCCCCCCCCCCC[C@H]1CC[P@@](=O)(OC)OC(C)=C1C(=O)OC` [10b] the “times more potent than the corresponding cis isomer” value (recombinant rat HSL [2]) was 2–6 times.
`CCCCCCCCCCCCCCCCO[P@]1(=O)OC[C@H]2COC(=O)C2=C(C)O1` [Cyclipostin P 4b] was tested, and the “fold weaker IC50 of the less potent diastereomer vs the more potent diastereomer” value (recombinant rat HSL [2]) was 16 fold.
With `CCCCCCCCCCCCCCCCO[P@]1(=O)CC[C@@H]2COC(=O)C2=C(C)O1` (racemic) [Cyclipostin P Phosphonate 6a, (±)-(3R(S),5aR(S))-3-(hexadecyloxy)-1-methyl-4,5,5a,6-tetrahydrofuro[3,4-e][1,2]oxaphosphepin-8(3H)-one 3-oxide] the “fold less potent than the other bicyclic phosphonate analogs” value (recombinant rat HSL [2]; vs about 400 nM) was “about 10 fold”.

— PMC4340684 (Bioorganic & medicinal chemistry, 2015)
